Measurements pooled from the literature.
Each line is one published result; the experiments were not run side by side. Values after ≈ are worked out from the molar mass of the structure shown.
Organism: Enterococcus faecalis

c1ccc(CN(CCN(Cc2ccccn2)Cc2ccccn2)Cc2ccccn2)nc1  MBC (microbial killing; OG1RF): > 2000 µM
Cc1ccc(C)n1-c1ccc(-c2nnc(-c3c(Cl)cccc3Cl)[nH]2)cc1  MIC (microbial growth; broth dilution; ATCC14506; 18 h): 8 µg/mL (≈ 20.9 µM)
CSc1ccc(-c2nc3ccc(C)cc3n2Cc2ccccc2)cc1  MIC (microbial growth; broth dilution; ATCC29212): 128 µg/mL (≈ 372 µM)
CN[C@H](CC(C)C)C(=O)N[C@H]1C(=O)N[C@@H](CC(N)=O)C(=O)N[C@H]2C(=O)N[C@H]3C(=O)N[C@H](C(=O)N[C@H](C(=O)O)c4cc(O)cc(O)c4-c4cc3ccc4O)[C@H](O)c3ccc(c(Cl)c3)Oc3cc2cc(c3O[C@@H]2O[C@H](CO)[C@@H](O)[C@H](O)[C@H]2O[C@H]2C[C@](C)(N)[C@H](O)[C@H](C)O2)Oc2ccc(cc2Cl)[C@H]1O  MBC (microbial killing; broth dilution; NCTC12697): 16 µM (≈ 23.2 µg/mL)
O=C(O)CN(CCN(CC(=O)O)CC(=O)O)CC(=O)O  MBC (microbial killing; OG1RF): 500 µM (≈ 146 µg/mL)
Cc1cc(C)n(C(=O)c2ccc(-n3c(C)ccc3C)cc2)n1  MIC (microbial growth; broth dilution; ATCC14506; 18 h): 125 µg/mL (≈ 426 µM)
Clc1ccc(-c2nc3ccccc3[nH]2)c(Cl)c1  MIC (microbial growth; broth dilution; ATCC29212): 64 µg/mL (≈ 243 µM)
CCn1cc(C(=O)O)c(=O)c2cc(F)c(N3CCNCC3)cc21  MBC (microbial killing; broth dilution; NCTC12697): 4 µM (≈ 1.28 µg/mL)
COc1cccc(-c2nc3ccc(C)cc3[nH]2)c1  MIC (microbial growth; broth dilution; ATCC29212): 128 µg/mL (≈ 537 µM)
CC1(C)S[C@@H]2[C@H](NC(=O)[C@H](N)c3ccccc3)C(=O)N2[C@H]1C(=O)O  inhibition (microbial growth; agar dilution; ATCC29212; 26.93 µM): 100%
